The list is not random: actives were taken first. Their share in the collection is about 2.4%.
Rpn11 block = inhibitors of human proteasome Rpn11; 0.59% of 360,000 active; human 26S proteasome, Ub4-pepOG fluorescence polarization; 20S core pre-blocked with epoxomicin; inhibition, % at 20 µM; O00487;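 active = inhibition at 20 µM, scaled to each plate's controls, above about 33%, limit read from the data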
Target sequence (O00487 whole entry, looked up): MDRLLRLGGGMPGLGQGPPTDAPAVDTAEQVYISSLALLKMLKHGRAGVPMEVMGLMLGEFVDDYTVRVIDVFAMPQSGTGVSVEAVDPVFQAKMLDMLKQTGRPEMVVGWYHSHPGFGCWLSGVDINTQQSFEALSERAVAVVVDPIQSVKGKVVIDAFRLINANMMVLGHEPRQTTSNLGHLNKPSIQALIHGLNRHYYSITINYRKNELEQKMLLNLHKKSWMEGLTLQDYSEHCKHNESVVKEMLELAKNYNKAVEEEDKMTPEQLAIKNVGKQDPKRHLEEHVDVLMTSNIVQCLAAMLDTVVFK
TbMetRS inhib = blocks T. brucei methionyl-tRNA synthetase activity | purified T. brucei MetRS, ATP depletion, Kinase-Glo luminescence | inhibition, % at 11.9 µM | 0.4% of 360,000 active | AID 624268;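 active = inhibition above a per-plate cutoff of the control wells' mean inhibition plus 3 SD, cut at about 5.5% in these data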
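technique = Kinase-Glo luminescence, ATP depletion format | system = purified MetRS (methionyl-tRNA synthetase) enzyme from Trypanosoma brucei | timing = 15 min preincubation, 2 h reaction, all 25 °C | evaluation = percent inhibition versus plate control medians | dosing = single dose, 11.9 µM final nominal, 0.9% final DMSO | also added = substrates ATP, L-methionine and bulk Escherichia coli tRNA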
PREPL inh = inhibits the human prolyl oligopeptidase-like enzyme; Q4J6C6; recombinant PREPL, fluorescence polarization activity-based probe; inhibition, % at 5.96 µM; 0.68% of 320,000 active; AID 2751; in the data active = inhibition above about 43%
Neddyl block = inhibitors of human cullin neddylation. TR-FRET cullin neddylation, biochemical. AID 651699. 0.58% of 360,000 active. inhibition, % at 25 µM. P61081+Q13564; in the data active = inhibition above about 36%
HNF4A DNA FP = change in binding of human HNF4 alpha to DNA; P41235; HNF4a-FITC DNA binding, fluorescence polarization, 1 h; activity change, % at 10 µM; 0.3% of 360,000 active; AID 1224865; in the data active = activity change above about 30%, passing the limit was not always enough
CSN deneddyl inh = blocks human CSN-mediated cullin deneddylation; Purified CSN, SCF-Nedd8-OG deneddylation, fluorescence polarization; inhibition, % at 12.5 µM; 0.38% of 360,000 active; AID 651999;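 active = pattern-corrected inhibition above about 35%, with an unprinted fluorescence ratio check between 0.5 and 1.5, limit read from the data, passing the limit was not always enough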
Target sequence (Q92905 whole entry, looked up, one chain of several): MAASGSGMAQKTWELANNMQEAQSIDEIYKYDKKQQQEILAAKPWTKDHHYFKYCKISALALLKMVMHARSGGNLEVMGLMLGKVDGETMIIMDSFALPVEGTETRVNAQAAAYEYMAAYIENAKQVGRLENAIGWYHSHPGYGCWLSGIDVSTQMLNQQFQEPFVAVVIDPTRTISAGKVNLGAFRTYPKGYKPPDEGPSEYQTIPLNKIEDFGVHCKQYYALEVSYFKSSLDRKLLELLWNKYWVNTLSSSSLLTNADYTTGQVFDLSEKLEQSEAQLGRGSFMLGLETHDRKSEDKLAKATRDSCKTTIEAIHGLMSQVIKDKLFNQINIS
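assay system = purified human Csn5 enzyme expressed in HEK293T cells | amount = 0.24 nM enzyme | buffer or medium = Tris/NaCl/DTT buffer, pH 7.5 | reagent = 10 nM SCFSkp2-Nedd8OG | compound = one concentration, 12.5 µM, 0.25% DMSO | times = 90 min reaction at room temperature | signal = FP | read-out basis = % inhibition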
Tb MetRS conf = confirmation of Trypanosoma brucei MetRS inhibitors. shares compounds with TbMetRS inhib. T. brucei MetRS enzyme, luminescence (ATP depletion). inhibition, % at 11.9 µM. 93% of 1,400 active. AID 624412; in the data active = inhibition above about 7%
Jurkat tox = counter-screen for T. brucei MetRS inhibitors: Jurkat cell cytotoxicity; Jurkat cells viability, ATP luminescence; inhibition, % at 8.3 µM; shares compounds with TbMetRS inhib; 12% of 1,400 active; in the data active = inhibition above about 15%
Tb MetRS inh FP = T. brucei MetRS inhibition, orthogonal assay | shares compounds with TbMetRS inhib | purified T. brucei MetRS, fluorescence polarization | inhibition, % at 11.9 µM | 44% of 1,400 active | AID 651607; in the data active = inhibition above about 17%
A number is an active result; i = inactive; nt = no result shown.

SMILES | Rpn11 block | TbMetRS inhib | PREPL inh | Neddyl block | HNF4A DNA FP | CSN deneddyl inh | Tb MetRS conf | Jurkat tox | Tb MetRS inh FP
O=C(Nc1ccc(Cl)cc1)Nc1ccccc1CC[N+](=O)[O-] | i | 37.4 | i | i | i | i | 65.5 | i | 30.3
CCn1cc(CNC(=O)/C=C/c2ccc([N+](=O)[O-])cc2)c(C)n1 | i | i | i | i | i | i | nt | nt | nt
Oc1ccc(/C=N/Nc2ccnc3cc(Cl)ccc23)c(O)c1 | i | 14.4 | i | i | i | i | 21.5 | 55.5 | 46.5
CCCCOc1ccc(N(CC(=O)NCc2ccccc2)C(=O)c2csnn2)cc1 | i | i | i | i | i | i | nt | nt | nt
COc1ccc(S(=O)(=O)N2CCCCC2)cc1NC(=O)c1c(F)cccc1Cl | i | i | nt | i | i | i | nt | nt | nt
CC1(C)CC(=O)c2c(nc3ccccc3c2N)C1 | i | i | i | i | i | i | nt | nt | nt
O=C(Nc1ccc(Cl)cc1)Nc1csc([N+](=O)[O-])c1 | i | 11.7 | i | i | i | i | 22.2 | 73.2 | 22.2
COc1cc(C(=O)N2CCC2(C)C(=O)O)cc(OC)c1OC (stereo unspecified) | i | i | nt | i | i | i | nt | nt | nt
CCOC(=O)c1sc(NC(=O)Nc2ccccc2Cl)cc1C | i | i | i | i | i | i | nt | nt | nt
C=CCn1c(NCc2cc(Cl)ccc2O)nc2ccccc21 | i | 13.2 | i | i | i | i | 24.9 | i | i
CC(=O)NCCCOc1ccc([N+](=O)[O-])cc1Cl | i | 7.3 | i | i | i | i | 14.0 | i | i
COc1cc(OC)c(OC)cc1/C=N/Nc1nc2ccccc2[nH]1 | i | 8.7 | i | i | i | i | 18 | i | 31
COCCNC(=O)c1cnn2c1NC(c1ccco1)CC2C(F)(F)F (stereo unspecified) | i | i | i | i | i | i | nt | nt | nt
Cc1cccc(CSCCNC(=O)Nc2ccccc2)c1 | i | 15 | i | i | i | i | 24 | i | i
Cc1ccc(S(=O)(=O)N2CCN(C(=O)n3ccnc3)CC2)cc1 | i | i | i | i | i | i | nt | nt | nt
Cc1ccnc(NC(=O)c2cccc(S(=O)(=O)N3CCCc4ccccc43)c2)c1 | i | i | i | i | i | i | nt | nt | nt
Cc1[nH]c2ccccc2c1C(=O)C(=O)N1CCN(c2ccccc2)CC1 | i | 12 | i | i | i | i | 19 | i | i
Cc1nc2nc(SCc3nc4ccccc4[nH]3)[nH]c2cc1Br | i | 13.0 | i | i | i | i | 17.8 | i | i
O=C1CS(=O)(=O)c2ccccc2N1 | i | i | i | i | i | i | nt | nt | nt
CC(=O)Oc1ccc(/C=C(\NC(=O)c2cccc(Br)c2)C(=O)Nc2ccc(C(=O)O)cc2)cc1 | i | 6.2 | i | i | i | i | 12 | i | i
COc1ccc2cc(CN(C)C(=O)CN3C(=O)NC4(CCCC4)C3=O)ccc2c1 | i | i | nt | i | i | i | nt | nt | nt
CCN1CCC(O)(/C=C/c2ccc(C(C)C)cc2)C(C(=O)/C=C/c2ccc(C(C)C)cc2)C1 (stereo unspecified) | i | i | nt | i | i | i | nt | nt | nt
COC(=O)/C(=C\Nc1ccc(OC)cc1)NC(=O)c1ccc(Cl)cc1Cl | i | 20 | i | i | i | i | 57 | i | 30
C(=N\Nc1nc2ccccc2[nH]1)/c1cccc2nccnc12 | i | 5.9 | i | i | i | i | 9.9 | 96 | 25
CCOc1ccc(Nc2cc(C)c3ccccc3n2)cc1 | i | i | i | nt | i | i | nt | nt | nt
SMILES | Rpn11 block | TbMetRS inhib | PREPL inh | Neddyl block | HNF4A DNA FP | CSN deneddyl inh | Tb MetRS conf | Jurkat tox | Tb MetRS inh FP
COc1cccc(N/C=C/C(=O)c2ccc(OC)c(OC)c2)c1 | i | i | i | i | i | i | nt | nt | nt
O=c1[nH]cc(N=Cc2cc([N+](=O)[O-])ccc2O)c(=O)[nH]1 | nt | nt | i | nt | nt | nt | nt | nt | nt
CC1(Oc2ccc3ccccc3c2)CCN(Cc2cccn2-c2nccs2)C1 (stereo unspecified) | i | i | nt | i | i | i | nt | nt | nt
O=C(N/N=C/c1ccc(OC(=O)c2cccc(Br)c2)cc1)c1cccnc1 | i | i | i | i | i | i | nt | nt | nt
O=C(c1ccc(-n2cncn2)c([N+](=O)[O-])c1)N1CCN(c2cccc(Cl)c2)CC1 | i | 5.8 | i | i | i | i | 20 | i | i
C=CCc1cccc(CNc2nc3ccccc3n2C(C)C)c1O | i | 6.7 | i | i | i | i | 10.8 | i | i
Cc1nn(C(=O)c2cc3sccc3[nH]2)c(C)c1C | i | 9.2 | i | i | i | i | 16.7 | i | i
O=C(Cn1nnc2ccccc21)Nc1ccccc1[N+](=O)[O-] | i | i | i | i | i | i | nt | nt | nt
Nc1nc(Nc2cccc(F)c2)nc2ccccc12 | i | 24 | i | i | i | i | 34 | i | 20
Clc1ccc2nc(C3CCN(Cc4ccccc4)CC3)[nH]c2c1 | i | 11.0 | i | i | i | i | 9.8 | i | i
COc1cccc(NC(=O)CSCC(=O)Nc2ccccc2)c1 | i | 6.1 | i | i | i | i | 18 | i | i
COc1ccc(OC)c(-c2csc(NC(=O)c3ccc(F)cc3)n2)c1 | i | i | i | i | i | i | nt | nt | nt
CC(/C=N/NC(=O)c1ccc(CN2c3cccc4cccc(c34)S2(=O)=O)cc1)c1ccccc1 (stereo unspecified) | i | i | i | nt | i | i | nt | nt | nt
Cc1cc(Cl)ccc1NC(=S)NCc1ccc(F)cc1 | i | i | i | i | i | i | nt | nt | nt
COc1ccc2c(c1)c(/C=N/Nc1nc3ccccc3[nH]1)c(C)n2C | i | 7.1 | i | i | i | i | 19 | 16 | 18
COc1cc(C(=O)OCC(=O)c2cc(C)n(CC3CCCO3)c2C)cc(OC)c1C (stereo unspecified) | i | i | i | i | i | i | nt | nt | nt
O=C(CC(=O)c1ccccc1[N+](=O)[O-])c1ccccc1 | nt | nt | i | nt | nt | nt | nt | nt | nt
COc1ccc(NS(=O)(=O)c2cc(C(=O)N3CCCCCC3)ccc2C)cc1 | i | i | i | i | i | i | nt | nt | nt
O=C(Nc1nnc(COc2ccccc2F)s1)Nc1ccccc1F | i | 14.6 | i | i | i | i | 25.2 | i | i

Bioassay records deposited in PubChem by several laboratories.
